Measured values: publication PMC3660010 (Diabetologia, 2012)
Positions count from the first letter of the chain named. Names may count otherwise. “Also recorded” adds a separate entry of the source. Ends that are not written are not given here.

What was measured:
[1] = test system: INS 832/13 insulinoma cells; test: Cleaved caspase-3 Western blot, synthetic hIAPP-induced apoptosis; assay type: cell-based, rat; conditions: 20 μmol/l synthetic peptide, 24 h
[2] = test system: INS 832/13 insulinoma cells; test: MTT assay, synthetic hIAPP-induced cytotoxicity; assay type: cell-based, rat; conditions: 48 h; for viable cells relative to vehicle control cells (MTT), peptide alone: 20 μmol/l synthetic peptide, INS 832/13, mean ± SEM
Outline: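 INS 832/13 cells were exposed to 20 μmol/l synthetic hIAPP plus 4, 40 or 400 nmol/l recombinant NEP or NEPx for 48 h, with vehicle (0.8% DMSO in media), 20 μmol/l rIAPP and 400 nmol/l transferrin controls. MTT added 1:10 from 5 mg/ml stock, 4 h at 37°C, HCl/isopropanol, A570. Viability as % of vehicle; mean ± SEM, n = 3 to 9, one-way ANOVA with Dunnett's test.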

[3] = test system: hIAPP fibrils; test: Transmission electron microscopy of hIAPP fibrils; assay type: biochemical, human; conditions: 37°C, 20 h; for hIAPP fibrils by TEM in the presence of protein: hIAPP 25 μmol/l with 0.5 μmol/l protein
[4] = test system: INS 832/13 insulinoma cells; test: MTT assay, hIAPP overexpression-induced cytotoxicity; assay type: cell-based, rat; conditions: 48 h; for effect on hIAPP overexpression-induced cytotoxicity (MTT), 400 nmol/l protein: adenovirus prepro-hIAPP-GFP MOI 100, 400 nmol/l protein in media
Outline: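 INS 832/13 rat insulinoma cells (RPMI 1640, 11.1 mmol/l glucose, 10% FBS, 37°C, 5% CO2) transduced with adenovirus encoding prepro-hIAPP-GFP at MOI 100; GFP and prepro-rIAPP-GFP viruses as controls. Recombinant NEP or NEPx (4, 40, 400 nmol/l) or transferrin (400 nmol/l) added to media. After 48 h, MTT 4 h at 37°C, acidic isopropanol, A570; viability as % of vehicle control.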

[5] = test system: neprilysin (NEP); test: 400 nmol/l recombinant NEP in 20 mmol/l MES buffer, pH 6.5; conditions: human, 37°C, up to 60 min
[6] = test system: NEP; conditions: cited from earlier work
[7] = target: NEPx (Homo sapiens, UniProt P08473, E585V); test: Cleavage of hIAPP by catalytically compromised NEPx, reverse phase HPLC; assay type: biochemical; conditions: 20 μmol/l hIAPP, 400 nmol/l NEPx, 37°C, 1 h
Outline: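 Enzyme: recombinant human NEP ectodomain E585V mutant, expressed in CHO-S cells as a His-tagged growth hormone fusion. Purified by nickel affinity, PreScission removal of growth hormone, and MonoQ anion exchange. 20 μmol/l hIAPP incubated with the enzyme in 20 mmol/l MES, pH 6.5, at 37°C. Stopped with TFA to 0.5%. Reverse-phase HPLC on a C4 column.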

[8] = target: T1, NEP (Homo sapiens, UniProt P08473); test: Cleavage of peptide by neprilysin, reverse phase HPLC and mass spectrometry; assay type: biochemical; conditions: 37°C
T1 sequence (P08473 52-750 limits assumed): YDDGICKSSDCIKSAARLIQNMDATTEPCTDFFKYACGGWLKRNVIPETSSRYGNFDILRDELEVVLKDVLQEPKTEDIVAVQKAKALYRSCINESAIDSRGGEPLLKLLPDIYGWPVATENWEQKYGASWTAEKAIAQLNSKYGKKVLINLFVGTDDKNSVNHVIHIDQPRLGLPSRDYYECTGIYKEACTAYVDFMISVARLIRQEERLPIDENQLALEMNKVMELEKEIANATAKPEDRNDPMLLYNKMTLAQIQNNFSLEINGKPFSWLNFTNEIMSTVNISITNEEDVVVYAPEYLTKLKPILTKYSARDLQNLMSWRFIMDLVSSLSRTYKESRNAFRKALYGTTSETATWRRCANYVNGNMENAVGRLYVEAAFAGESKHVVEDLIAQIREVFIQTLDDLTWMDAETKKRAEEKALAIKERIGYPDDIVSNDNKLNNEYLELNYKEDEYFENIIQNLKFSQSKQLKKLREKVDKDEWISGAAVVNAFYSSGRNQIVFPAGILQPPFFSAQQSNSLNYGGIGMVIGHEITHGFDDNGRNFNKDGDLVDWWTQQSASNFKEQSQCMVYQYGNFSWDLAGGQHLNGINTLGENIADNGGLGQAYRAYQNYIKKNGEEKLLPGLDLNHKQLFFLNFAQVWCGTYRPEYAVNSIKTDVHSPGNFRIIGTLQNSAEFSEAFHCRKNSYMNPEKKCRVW
Outline: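 Purified His-tagged recombinant human NEP (CHO-S-expressed, nickel-affinity and anion-exchange purified), 400 nmol/l, incubated with 20 μmol/l hIAPP (from 2.5 mmol/l DMSO stock) in 20 mmol/l MES, pH 6.5, 37°C for 60 min, with or without phosphoramidon; catalytically compromised E585V mutant run in parallel. Stopped with TFA to 0.5%, reverse-phase HPLC on C4 column; products collected manually for mass spectral identification.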

[9] = target: T1, NEP; test: Fluorogenic assay of NEP activity, inhibition by phosphoramidon; assay type: biochemical
[10] = target: NEP^E585V mutant (NEPx) (Homo sapiens, UniProt P08473, E585V); test: Fluorogenic assay of NEPx activity, inhibition by phosphoramidon; assay type: biochemical; conditions: GAAF-4-MNA as substrate
[11] = Fluorogenic assay of NEP activity with GAAF-4-MNA as substrate; assay type: biochemical; conditions: 100 μmol/l GAAF-4-MNA, 20 mmol/l MES pH 6.5, 37°C
[12] = 20 μmol/l synthetic hIAPP, mean ± SEM, n = 3 to 9

In the case of “rIAPP: synthetic rodent islet amyloid polypeptide, non-aggregating control [reference compound]”, the “induction of apoptosis (increase in cleaved caspase-3), peptide alone” value [1] is reported as “but not rIAPP, induced apoptosis” and the “viable cells relative to vehicle control cells (MTT), peptide alone” value ([2]; n = 3 to 9) is reported as “did not cause significant cytotoxicity”.

For “TF: transferrin used as protein control [reference compound]”, the “hIAPP fibrils by TEM in the presence of protein” value (shortened to “hIAPP fibrils … of protein”) [3] was “fibrils were observed”, the “effect on hIAPP overexpression-induced cytotoxicity (MTT), 400 nmol/l protein” value [4] was “had no effect” and the “viable cells (MTT) with hIAPP in the presence of 400 nmol/l protein” value (from here on “viable cells (MTT) … of 400 nmol/l protein”) [2, 12] was “did not protect”.

For “IAPP (1–37, disulfide bridge 2–7, amide)”, the cleaved bond [5] is given as “Arg11-Leu12, major; also recorded: Leu12-Ala13, major” and the not cleaved [6] is given as “concluded that NEP did not cleave hIAPP”.

In the case of `CC[C@H](C)[C@H](NC(=O)[C@H](C)NC(=O)CNC(=O)[C@H](Cc1ccccc1)NC(=O)[C@H](CC(N)=O)NC(=O)[C@H](CC(N)=O)NC(=O)[C@H](CO)NC(=O)[C@H](CO)NC(=O)[C@H](Cc1c[nH]cn1)NC(=O)[C@@H](NC(=O)[C@H](CC(C)C)NC(=O)[C@H](Cc1ccccc1)NC(=O)[C@H](CC(N)=O)NC(=O)[C@H](C)NC(=O)[C@H](CC(C)C)NC(=O)[C@H](CCCNC(=N)N)NC(=O)[C@H](CCC(N)=O)NC(=O)[C@@H](NC(=O)[C@H](C)NC(=O)[C@@H]1CSSC[C@H](NC(=O)[C@@H](N)CCCCN)C(=O)N[C@@H](CC(N)=O)C(=O)N[C@@H]([C@@H](C)O)C(=O)N[C@@H](C)C(=O)N[C@@H]([C@@H](C)O)C(=O)N1)[C@@H](C)O)C(C)C)C(=O)N[C@@H](CC(C)C)C(=O)N[C@@H](CO)C(=O)N[C@@H](CO)C(=O)N[C@H](C(=O)N[C@@H](CC(N)=O)C(=O)N[C@H](C(=O)NCC(=O)N[C@@H](CO)C(=O)N[C@@H](CC(N)=O)C(=O)N[C@H](C(=O)N[C@@H](Cc1ccc(O)cc1)C(N)=O)[C@@H](C)O)C(C)C)[C@@H](C)O` [hIAPP, IAPP (1–37, disulfide bridge 2–7, amide), reference compound], the “hIAPP fibrils by TEM, untreated hIAPP (CTRL)” value ([3]; hIAPP 25 μmol/l with buffer) is reported as “fibrils were observed”, the “cleavage of hIAPP by NEPx” value [7] is reported as “no cleavage” and the “induction of apoptosis (increase in cleaved caspase-3), peptide alone” value [1] is reported as “induced apoptosis”. The “viable cells relative to vehicle control cells (MTT), peptide alone” value ([2]; n = 3 to 9) was 15.6 ± 3.5%.

With ILSSTNVGSNTY-NH2 the “further cleavage of the product by NEP” value ([8]; product of hIAPP (20 μmol/l) with 400 nmol/l NEP, initially increased with time, then decreased (HPLC)) was “appeared to be further cleaved”.

For `CC(C)C[C@H](NP(=O)(O)O[C@@H]1O[C@@H](C)[C@H](O)[C@@H](O)[C@H]1O)C(=O)N[C@@H](Cc1c[nH]c2ccccc12)C(=O)O` [phosphoramidon], the “activity of NEP in the presence of phosphoramidon” value ([9]; GAAF-4-MNA as substrate) was “undetectable levels”, the inhibition at 50 µM ([9]; read-out: inhibition of NEP activity) was > 99% and the “activity of NEPx in the presence of phosphoramidon” value [10] was “undetectable levels”. The “effect of NEP inhibitor on hIAPP cleavage by NEP” value ([8]; 20 μmol/l hIAPP, 400 nmol/l NEP, 60 min, HPLC) was “blocked”.

B1: NEPx: catalytically compromised NEP^E585V mutant ectodomain, about 80% pure (protein, UniProt P08473 52-750, looked up, variant E585V)
extracellular domain: YDDGICKSSDCIKSAARLIQNMDATTEPCTDFFKYACGGWLKRNVIPETSSRYGNFDILRDELEVVLKDVLQEPKTEDIVAVQKAKALYRSCINESAIDSRGGEPLLKLLPDIYGWPVATENWEQKYGASWTAEKAIAQLNSKYGKKVLINLFVGTDDKNSVNHVIHIDQPRLGLPSRDYYECTGIYKEACTAYVDFMISVARLIRQEERLPIDENQLALEMNKVMELEKEIANATAKPEDRNDPMLLYNKMTLAQIQNNFSLEINGKPFSWLNFTNEIMSTVNISITNEEDVVVYAPEYLTKLKPILTKYSARDLQNLMSWRFIMDLVSSLSRTYKESRNAFRKALYGTTSETATWRRCANYVNGNMENAVGRLYVEAAFAGESKHVVEDLIAQIREVFIQTLDDLTWMDAETKKRAEEKALAIKERIGYPDDIVSNDNKLNNEYLELNYKEDEYFENIIQNLKFSQSKQLKKLREKVDKDEWISGAAVVNAFYSSGRNQIVFPAGILQPPFFSAQQSNSLNYGGIGMVIGHVITHGFDDNGRNFNKDGDLVDWWTQQSASNFKEQSQCMVYQYGNFSWDLAGGQHLNGINTLGENIADNGGLGQAYRAYQNYIKKNGEEKLLPGLDLNHKQLFFLNFAQVWCGTYRPEYAVNSIKTDVHSPGNFRIIGTLQNSAEFSEAFHCRKNSYMNPEKKCRVW
modifications: extracellular domain
For B1, the “hIAPP fibrils … of protein” value [3] was “fibrils were observed”, the “effect on hIAPP overexpression-induced cytotoxicity (MTT), NEPx” value ([4]; adenovirus prepro-hIAPP-GFP MOI 100, 4, 40 or 400 nmol/l NEPx) was “had no effect” and the “NEP activity abolished by the E585V mutation” value [11] was “greater than 98%”. The “activity relative to wild-type NEP activity” value ([11]; fluorescence ex 340/em 425 nm) was ~ 1.7% and the “viable cells (MTT) … of 400 nmol/l protein” value [2, 12] was 58.4 ± 9.3%.

B2: NEP: recombinant ectodomain of human neprilysin expressed in CHO-S cells (protein, UniProt P08473 52-750, looked up)
extracellular domain: B1 extracellular domain with V534E
modifications: extracellular domain
In the case of B2, the “hIAPP fibrils … of protein” value [3] is reported as “fibrils were not seen”, the “effect on hIAPP overexpression-induced cytotoxicity (MTT), 400 nmol/l protein” value [4] is reported as “reduced this hIAPP induced cytotoxicity” and the “effect on hIAPP overexpression-induced cytotoxicity (MTT), lower concentrations of NEP” value ([4]; adenovirus prepro-hIAPP-GFP MOI 100, 4 or 40 nmol/l) is reported as “had no effect”. The “viable cells (MTT) with hIAPP in the presence of 4 nmol/l protein” value ([2]; 20 μmol/l synthetic hIAPP, 4 nmol/l protein, not statistically significant) was 39.4 ± 15.3%, the “viable cells (MTT) with hIAPP in the presence of 40 nmol/l protein” value ([2]; 20 μmol/l synthetic hIAPP, 40 nmol/l protein, mean ± SEM, n = 3 to 9) was 92.9 ± 9.5% and the “viable cells (MTT) … of 400 nmol/l protein” value [2, 12] was 84.5 ± 7.3%.
